Assay outcomes as filed in PubChem BioAssay.
FXIIa inh – inhibitors of human coagulation factor XIIa; AID 800; P00748; inhibition, % at 5 µM; hit rate 0.3% among 220,000; purified FXIIa, Boc-QGR-AMC fluorogenic substrate, 2 h; in the data active = inhibition above about 40%;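 also: 0% = enzyme with no compound and 100% = blank without enzyme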
FXIa inh – inhibitors of human coagulation factor XIa; purified FXIa, Boc-Glu-Ala-Arg-AMC fluorogenic substrate; inhibition, % at 5 µM; hit rate 0.14% among 220,000; AID 798;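 active = inhibition of at least 40%; inactive = inhibition below 40%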;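 also: fluorescence of freed AMC excited at 355 nm; 0% = enzyme without compound and 100% = no enzyme blank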
Target sequence (P03951 19-387 limits assumed): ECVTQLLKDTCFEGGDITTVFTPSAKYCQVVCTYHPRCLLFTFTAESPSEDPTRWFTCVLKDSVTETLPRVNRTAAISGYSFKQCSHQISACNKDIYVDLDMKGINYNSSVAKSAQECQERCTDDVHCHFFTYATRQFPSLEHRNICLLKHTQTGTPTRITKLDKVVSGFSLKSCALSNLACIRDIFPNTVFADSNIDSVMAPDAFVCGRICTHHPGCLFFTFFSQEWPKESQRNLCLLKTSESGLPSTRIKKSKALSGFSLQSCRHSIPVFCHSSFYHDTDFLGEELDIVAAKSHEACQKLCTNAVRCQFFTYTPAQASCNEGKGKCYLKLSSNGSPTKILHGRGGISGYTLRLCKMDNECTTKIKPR
Target sequence (P03951 388-625 limits assumed): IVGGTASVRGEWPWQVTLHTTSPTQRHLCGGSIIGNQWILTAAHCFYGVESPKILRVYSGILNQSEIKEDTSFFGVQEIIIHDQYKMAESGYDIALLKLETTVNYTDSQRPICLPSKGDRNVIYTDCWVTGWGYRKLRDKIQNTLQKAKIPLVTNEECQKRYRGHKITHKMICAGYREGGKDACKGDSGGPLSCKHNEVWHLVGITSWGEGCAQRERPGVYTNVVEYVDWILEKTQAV
m-calpain inh – inhibitors of pig calpain II; purified calpain II, fluorogenic peptide substrate, 30 min; inhibition, % at 16 µM; hit rate 0.37% among 220,000; AID 1236;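 active = inhibition above about 50%, limit read from the data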
Thrombin inh – blocks human thrombin protease activity; alpha-thrombin, Boc-VPR-AMC fluorogenic substrate cleavage; inhibition, % at 5 µM; P00734; hit rate 0.26% among 220,000;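 active = inhibition at or above 40%; inactive = inhibition below 40%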;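 also: 0% = enzyme with no compound and 100% = wells without enzyme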
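Test system: human alpha-thrombin protein / Dosing: one concentration per compound, 5 µM, with 0.2% DMSO / Medium: pH 7.5 Tris-saline with Tween 20 / Benchmarks: no-compound enzyme wells and no-enzyme blanks / Read-out basis: percent inhibition of thrombin substrate cleavage / Timing: reaction at room temperature / Measured by: fluorescence, ex 355 nm, em 460 nm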
KLK5 inh – blocks human kallikrein 5 protease activity; Q9Y337; recombinant hK5, fluorogenic AMC substrate cleavage; inhibition, % at 5 µM; hit rate 0.59% among 210,000; AID 873;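 active = inhibition of 40% or more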;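 also: 0% = enzyme controls without compound and 100% = no-enzyme blanks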
Numbers without * were called inactive; x = no result given. In the library only some 1.4% were active in any assay of this set; here they are far more common.

SMILES	FXIIa inh	FXIa inh	m-calpain inh	Thrombin inh	KLK5 inh
O=C(CN(Cc1ccccc1F)C(=O)Cn1nnc(-c2cccs2)n1)NCC1CCCO1 (stereo unspecified)	-0.1	-3.1	7.5	18.6	53.4*
COc1ccc(Oc2ccccc2/C=N/O)cc1	-0.3	1.2	18.2	-0.7	116.7*
Cn1cc(C(=O)NCc2cccs2)c(=O)c2cc(S(=O)(=O)N3CCCC3)ccc21	2.7	-2.2	-2.1	73.9*	-6.3
Clc1ccccc1-c1nnc2sc(-c3ccncc3)nn12	0.4	-6.2	13.0	3.8	-6.7
CCOC(=O)c1ccc(NC(=O)Nc2ccccn2)cc1	12.1	1.4	22.2	-0.6	x
CC(C)Cn1c(N)c(C(=O)COC(=O)CC23CC4CC(CC(C4)C2)C3)c(=O)n(C)c1=O	0.5	-16.5	70.8*	-2.3	7.4
Cc1nonc1OCCNC(=O)C12CC3CC(CC(C3)C1)C2	8.7	-4.7	-15.0	-3.3	-6.2
O=C(Oc1cc2oc(=O)c3c(c2cc1Cl)CCCC3)c1ccco1	6.8	-2.5	-491.9	-0.9	-10.0
CCC(=O)OCn1nnc2ccccc2c1=O	9.7	0.7	19.6	-7.4	2.1
Cc1cc(Nc2ccc(C)c(C)c2)n2nc(C)nc2n1	42.4*	31.2	5.0	-0.9	-1.4
N/C(=N\N=C\c1ccc(Br)o1)c1nonc1N	2.0	0.3	22.8	-7.4	-1.2
Cc1ccnc(NC(=O)c2ccc([N+](=O)[O-])o2)c1	10.1	12.2	-45.1	100.9*	19.8
O=C(NCc1cccnc1)c1ccc([N+](=O)[O-])o1	8.3	-2.7	6.7	-9.1	-1.6
O=C1Nc2c(c(=O)[nH]c(=O)n2-c2ccccc2)C1(Nc1ncccn1)C(F)(F)F (stereo unspecified)	31.7	15.1	-6.4	12.5	155.8*
S=c1[nH]nc(-c2ccccc2)n1CC1CCCO1 (stereo unspecified)	1.3	1.4	-12.7	2.6	-1.7
CCN1CCN(CC(=O)Nc2cc(C)on2)CC1	26.8	45.5*	11.5	3.0	41.6*
Cc1ccc(NC(=O)CCSCCC(=O)Nc2ccc(C)c(C)c2)cc1C	8.7	2.1	-53.4	-1.8	0.7
COc1ccc(CCNC(=O)COC(=O)CCC(=O)c2ccc(F)cc2)cc1OC	9.3	-0.5	-21.5	-0.4	0.7
Cc1cccc(NC(=O)CSc2nc(C)c(Cc3ccccc3)c(=O)[nH]2)c1C	7.9	0.5	-25.0	0.2	x
CC(Sc1nnc(-c2cc3ccccc3o2)n1-c1ccccc1)C(=O)O (stereo unspecified)	-0.9	-11.4	34.9	46.6*	-15.7
C(=C\c1ccccc1)/C=N/N1CCN(Cc2ccccc2)CC1	11.6	6.7	50.1*	x	2.2
Cn1c(SCC(=O)NNC(=O)c2ccc(Cl)cc2)nnc1-c1cccnc1	1.5	-11.3	-5.4	-11.9	-0.4
CSCCC(NC(=O)c1cccc(C)c1)C(=O)OCC(=O)NC(=O)c1cccn1C (stereo unspecified)	10.3	3.4	18.9	48.4*	6.1
CCc1nnc(NC(=O)CSc2ccc(-c3nc4ccc(C)cc4[nH]3)cn2)s1	1.2	-5.9	-59.2	15.1	11.6
COc1ccc(CCNC(=O)C2CCC(CNS(=O)(=O)c3ccccc3)CC2)cc1OC (stereo unspecified)	25.6	29.3	35.8	52.6*	20.6
SMILES	FXIIa inh	FXIa inh	m-calpain inh	Thrombin inh	KLK5 inh
Cc1ccc(/C=N/NC(=O)c2cccc([N+](=O)[O-])c2)o1	9.9	2.4	24.0	12.8	40.8*
CCC(=O)Nc1ccc(C(=O)Nc2cccnc2)cc1	8.7	-10.1	-22.2	1.6	-13.6
C=C(C)COc1ccc(-c2ncncc2Oc2ccc(OC)cc2)c(O)c1	19.5	10.8	29.0	10.4	43.3*
Cc1ccc(-n2cc(CNCC3CC(=O)N(C4CC4)C3)c(-c3cccc(C)c3)n2)cc1 (stereo unspecified)	5.8	-3.1	-18.8	2.1	x
O=C(c1cnn(C(=O)COc2ccccc2F)c1)c1cc(F)ccc1O	7.8	0.9	7.2	-7.0	-2.9
CC(C)(C)C(=O)Nc1ccc(C(=O)N/N=C/c2ccccc2OC(=O)c2ccccc2)cc1	-1.5	59.9*	11.6	-3.4	11.1
Cc1ccsc1C1CC(=O)OC2=C1C(=O)CC(C)(C)C2 (stereo unspecified)	37.5	13.4	30.1	2.3	x
O=C1c2ccccc2C(=O)N1CCCCSc1nnnn1-c1ccccc1	11.3	0.6	54.0*	1.8	-16.7
